Laboratory results reported in ChEMBL document CHEMBL3351900, “Conjugation of a nonspecific antiviral sapogenin with a specific HIV fusion inhibitor: a promising strategy for discovering new antiviral therapeutics” (J Med Chem, 2014).
Values after ≈ are worked out from the molar mass of the structure shown. Active and inactive are the calls of the source. The calls are words filed in the database; no cut-off is given here. Square brackets hold non-standard residues; d marks the D form. Peptide text beside a SMILES is read from it. * marks the point of attachment. X2 = C=CCOC(=O)[C@]12CCC(C)(C)C[C@H]1C1=CC[C@@H]3[C@@]4(C)CC[C@H](OC(=O)CCc5cn(CC(=O)*)nn5)C(C)(C)[C@@H]4CC[C@@]3(C)[C@]1(C)CC2; X11 = CCCc1cn(CC(=O)*)nn1; βAla = NCCC(=O)O

Columns and labels:
[1] = Cytotoxicity against human MT2 cells after 4 days by XTT assay; format: cell-based
Method in brief: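 MT-2 cells (5 × 10⁵/mL) mixed with equal volumes of graded conjugate concentrations and held at 37 °C for 4 days. XTT (1 mg/mL) with 0.02 μM phenazine methosulfate added for 4 h, then A450 read. CC50 calculated from the dose–response.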

[2] = Solubility of the compound in pure water by UV spectrophotometry; format: physicochemical
Method in brief: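 About 1 mg of peptide dissolved in 10 μL water or PBS and centrifuged. Supernatant concentration of the tyrosine-containing conjugate determined from UV absorbance at 280 nm.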

[3] = Selectivity index, ratio of CC50 for human MT2 cells to EC50 for HIV1 3B infected in human MT2 cells; format: toxicity, cell-based; settings: read-out: Ratio CC50/EC50
[4] = test system: Human immunodeficiency virus 1; experiment: Antiviral activity against HIV1 BaL infected in human […] cells assessed as inhibition of viral replication; format: functional, organism-based; settings: Human immunodeficiency virus 1, BaL
Method in brief: (§1)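 MT-2 cells (1 × 10⁴) infected with 100 TCID₅₀ virus with or without peptides at graded concentrations. Culture supernatants collected on day 4 postinfection; p24 antigen quantified by ELISA. Percent inhibition and EC₅₀ calculated; tested in triplicate, mean ± standard deviation.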

[5] = test system: Human immunodeficiency virus 1; experiment: Antiviral activity against HIV1 3B infected in human MT2 cells assessed as inhibition of viral p24 antigen production by ELISA; format: functional, organism-based; settings: Human immunodeficiency virus 1, 3B; method in brief: as §1
[6] = molecular target: GP41 (Human immunodeficiency virus 1) (UniProt Q76270); experiment: Inhibition of HIV1 gp41 NHR assessed as inhibition of 6HB formation by FRET assay
Method in brief: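 FRET competition assay. A bpy-labelled 31-mer NHR pocket peptide is trimerized by Fe(II) into env2.0, which quenches the Lucifer-yellow-tagged CP2 probe. Displacement of the probe raises fluorescence. Used 7 μM binding sites (three per trimer) and 1 μM CP2-LY.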

[7] = test system: Human immunodeficiency virus 1; experiment: Antiviral activity against T20-sensitive HIV1 NL4-3 harboring gp41 D36G mutant infected in human MT2 cells; format: functional, organism-based; method in brief: as §1
[8] = Half life in rat liver homogenate at 8 ug/ml; format: ADME, tissue-based
[9] = test system: Human immunodeficiency virus 1; experiment: Ratio of EC50 for T20-resistant HIV1 NL4-3 harboring gp41 D36G/V38A mutant infected in human MT2 cells to EC50 for T20-sensitive HIV1 NL4-3 harboring gp41 D36G mutant infected in human MT2 cells; format: functional
Method in brief: (§2)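 MT-2 cells (1 × 10⁴) infected with 100 TCID₅₀ of HIV-1 NL4-3 gp41 mutant virus with or without peptide at graded concentrations. Culture supernatants collected on day 4 postinfection and p24 antigen measured by ELISA. Percent inhibition and EC₅₀ calculated, triplicate, mean ± standard deviation. Fold change = EC₅₀ against each mutant divided by EC₅₀ against the D36G strain.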

[10] = test system: Human immunodeficiency virus 1; experiment: Ratio of EC50 for T20-resistant HIV1 NL4-3 harboring gp41 D36G/N42T/N43K mutant infected in human MT2 cells to EC50 for T20-sensitive HIV1 NL4-3 harboring gp41 D36G mutant infected in human MT2 cells; format: functional; method in brief: as §2
Rattus norvegicus [11] = experiment: AUC (0 to t) in rat at 4 mg/kg, iv administered as single dose; format: ADME, organism-based, Plasma; design: dose 4 mg/kg, route intravenous; settings: in vivo
Method in brief: (§3)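 Rats given one intravenous dose of 4 mg/kg. Peptide measured in plasma over time. Parameters (AUC(0−t), MRT(0−t), t1/2, Vd, Cmax) derived by model-independent analysis.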

Rattus norvegicus [12] = experiment: Half life in rat at 4 mg/kg, iv at 4 mg/kg, iv administered as single dose; format: ADME, organism-based; settings: in vivo; method in brief: as §3
[13] = test system: Human immunodeficiency virus 1; experiment: Ratio of EC50 for T20-resistant HIV1 NL4-3 harboring gp41 D36G/V38A/N42T mutant infected in human MT2 cells to EC50 for T20-sensitive HIV1 NL4-3 harboring gp41 D36G mutant infected in human MT2 cells; format: functional; method in brief: as §2
[14] = Half life of the compound at 8 ug/ml by proteinase K digestion assay; format: ADME
[15] = Half life in rat kidney homogenate at 8 ug/ml; format: ADME, tissue-based
[16] = test system: Human immunodeficiency virus 1; experiment: Antiviral activity against T20-resistant HIV1 NL4-3 harboring gp41 D36G/V38A mutant infected in human MT2 cells; format: functional, organism-based; method in brief: as §1
Rattus norvegicus [17] = experiment: Cmax in rat at 4 mg/kg, iv administered as single dose; format: ADME, organism-based; design: dose 4 mg/kg, route intravenous; settings: in vivo; method in brief: as §3
[18] = Volume of distribution in rat at 4 mg/kg, iv administered as single dose; format: ADME, organism-based; design: dose 4 mg/kg, route intravenous; settings: in vivo; method in brief: as §3
[19] = test system: Human immunodeficiency virus 1; experiment: Ratio of EC50 for T20-resistant HIV1 NL4-3 harboring gp41 D36G/V38A/N42D mutant infected in human MT2 cells to EC50 for T20-sensitive HIV1 NL4-3 harboring gp41 D36G mutant infected in human MT2 cells; format: functional; method in brief: as §2
[20] = molecular target: GP41 (Human immunodeficiency virus 1) (UniProt Q76270); experiment: Ratio of EC50 for HIV1 gp41-induced cell-cell fusion between viral envelope expressing human HL2/3 cells to CD4/CCR5 receptor expressing TZM-bl cells with wash out to EC50 for HIV1 gp41-induced cell-cell fusion between viral envelope expressing human HL2/3 cells to CD4/CCR5 receptor expressing TZM-bl cells; format: cell-based
Method in brief: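 Peptides preincubated with TZM-bl cells at 37 °C for 1 h, with or without washing away unbound peptide. EC50 compared between washed and unwashed cells, giving the n-fold change. Triplicates, mean ± SD.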

[21] = test system: Human immunodeficiency virus 1; experiment: Ratio of EC50 for T20-resistant HIV1 NL4-3 harboring gp41 D36G/V38E/N42S mutant infected in human MT2 cells to EC50 for T20-sensitive HIV1 NL4-3 harboring gp41 D36G mutant infected in human MT2 cells; format: functional; method in brief: as §2
[22] = test system: Human immunodeficiency virus 1; experiment: Antiviral activity against T20-resistant HIV1 NL4-3 harboring gp41 D36G/N42T/N43K mutant infected in human MT2 cells; format: functional, organism-based; method in brief: as §1
[23] = test system: Human immunodeficiency virus 1; experiment: Antiviral activity against T20-resistant HIV1 NL4-3 harboring gp41 D36G/V38A/N42T mutant infected in human MT2 cells; format: functional, organism-based; method in brief: as §1
[24] = test system: Human immunodeficiency virus 1; experiment: Antiviral activity against T20-resistant HIV1 NL4-3 harboring gp41 D36G/V38A/N42D mutant infected in human MT2 cells; format: functional, organism-based; method in brief: as §1
[25] = test system: Human immunodeficiency virus 1; experiment: Antiviral activity against T20-resistant HIV1 NL4-3 harboring gp41 D36G/V38E/N42S mutant infected in human MT2 cells; format: functional, organism-based; method in brief: as §1

## C=CCOC(=O)[C@]12CCC(C)(C)C[C@H]1C1=CC[C@@H]3[C@@]4(C)CC[C@H](OC(=O)CCc5cn(CC(=O)NCCCC[C@H](NC(=O)CCNC(=O)[C@H](CC(C)C)NC(=O)[C@H](CC(C)C)NC(=O)[C@H](CCC(=O)O)NC(=O)[C@H](CCC(N)=O)NC(=O)[C@H](CCC(=O)O)NC(=O)[C@H](CC(N)=O)NC(=O)[C@H](CCCCN)NC(=O)[C@H](CCC(=O)O)NC(=O)[C@H](CCC(N)=O)NC(=O)[C@H](CCC(N)=O)NC(=O)[C@H](CC(N)=O)NC(=O)[C@H](CCC(N)=O)NC(=O)[C@H](CO)NC(=O)[C@H](CCC(=O)O)NC(=O)[C@H](CCC(=O)O)NC(=O)[C@@H](NC(=O)[C@H](CC(C)C)NC(=O)[C@H](CO)NC(=O)[C@H](Cc6cnc[nH]6)NC(=O)[C@@H](NC(=O)[C@H](CC(C)C)NC(=O)[C@H](CO)NC(=O)[C@@H](NC(=O)[C@H](Cc6ccc(O)cc6)NC(=O)[C@H](CC(N)=O)NC(=O)[C@H](CC(N)=O)NC(C)=O)[C@@H](C)O)[C@@H](C)CC)[C@@H](C)CC)C(N)=O)nn5)C(C)(C)[C@@H]4CC[C@@]3(C)[C@]1(C)CC2 (Ac-NNYTSLIHSLIEESQNQQEKNEQELL[βAla]K(X2)-NH2)
[1]
  CC50 at 96 h: 8.22 µM
[2]
  solubility: 12.4 mg/mL (≈ 3.1 mM)
[3]
  selectivity ratio: 2640
[4]
  EC50: 0.271 nM
[5]
  EC50: 3.11 nM

## CCCc1cn(CC(=O)NCCC(=O)N[C@@H](CC(N)=O)C(=O)N[C@@H](CC(N)=O)C(=O)N[C@@H](Cc2ccc(O)cc2)C(=O)N[C@H](C(=O)N[C@@H](CO)C(=O)N[C@@H](CC(C)C)C(=O)N[C@H](C(=O)N[C@@H](Cc2cnc[nH]2)C(=O)N[C@@H](CO)C(=O)N[C@@H](CC(C)C)C(=O)N[C@H](C(=O)N[C@@H](CCC(=O)O)C(=O)N[C@@H](CCC(=O)O)C(=O)N[C@@H](CO)C(=O)N[C@@H](CCC(N)=O)C(=O)N[C@@H](CC(N)=O)C(=O)N[C@@H](CCC(N)=O)C(=O)N[C@@H](CCC(N)=O)C(=O)N[C@@H](CCC(=O)O)C(=O)N[C@@H](CCCCN)C(=O)N[C@@H](CC(N)=O)C(=O)N[C@@H](CCC(=O)O)C(=O)N[C@@H](CCC(N)=O)C(=O)N[C@@H](CCC(=O)O)C(=O)N[C@@H](CC(C)C)C(=O)N[C@@H](CC(C)C)C(N)=O)[C@@H](C)CC)[C@@H](C)CC)[C@@H](C)O)nn1 ({X11-βAla}-NNYTSLIHSLIEESQNQQEKNEQELL-NH2)
[6]
  inhibition: inactive

## enfuvirtide
[1]
  CC50 at 96 h: > 25 µM
[7]
  EC50: 40.6 nM
[8]
  half-life at 8 ug/ml: 31 min
[9]
  Ratio EC50: >50
[10]
  Ratio EC50: >50
Rattus norvegicus [11]
  AUCt: 26.9 µg·h/mL
Rattus norvegicus [12]
  t1/2: 2.18 h
[13]
  Ratio EC50: >50
[14]
  half-life at 8 ug/ml: 19.4 min
[15]
  half-life at 8 ug/ml: 16.9 min
[16]
  EC50: > 2000 nM
Rattus norvegicus [17]
  Cmax: 0.0255 mg/mL
[18]
  Vd: 0.44 L/kg
[19]
  Ratio EC50: >50
[3]
  selectivity ratio: > 2290
[20]
  Ratio EC50: 39
[21]
  Ratio EC50: >50
[22]
  EC50: > 2000 nM
[4]
  EC50: 2.88 nM
[23]
  EC50: > 2000 nM
[5]
  EC50: 10.9 nM
[24]
  EC50: > 2000 nM
[25]
  EC50: > 2000 nM
